Assay results reported in article PMC5884014 (Neoplasia (New York, N.Y.), 2017).

Assays:
[1] = tested on: LS174T; assay: Cytotoxicity assay; assay type: cell-based, human; details: Homo sapiens, LS174T, 72 h
[2] = Toxicology examination: histopathology of kidney and liver; assay type: in vivo; details: ICR mice
[3] = Toxicology examination: serum biochemistry; assay type: in vivo; details: ICR mice, 5-FU 50 mg/kg i.p., SL-1 30, oxaliplatin 7.5, cisplatin 7.5 mg/kg i.v.
[4] = tested on: DLD-1; assay: Cytotoxicity assay; assay type: cell-based, human; details: Homo sapiens, DLD-1, 72 h
[5] = tested on: FHC; assay: Cytotoxicity assay; assay type: cell-based, human; details: Homo sapiens, FHC, 72 h
[6] = tested on: RKO xenografts; assay: Anticancer activity in xenograft mouse model; assay type: in vivo, nude mice
[7] = tested on: breast carcinoma MX-1 xenografts; details: cited from earlier work
[8] = tested on: RKO cells; assay: Comet and modified comet assays; assay type: cell-based, human; details: 24 h, SL-1 0.75 μM, 5-FU […], alone or combined
In short: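 RKO cells were exposed to the test compound and/or 5-FU for 24 h and then processed by comet assay. The read-out was tail moment, reported as means ± SD (n = 3) and compared by Student's t test. Synergy on tail moment was expressed as a combination index (CI).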

[9] = tested on: HT-29; assay: Cytotoxicity assay; assay type: cell-based, human; details: Homo sapiens, HT-29, 72 h
[10] = tested on: Colo205; assay: Cytotoxicity assay; assay type: cell-based, human; details: Homo sapiens, COLO 205, 72 h
[11] = tested on: RKO cells; assay: Annexin V staining assay; assay type: cell-based, human
[12] = tested on: pEGFP-N1 plasmid DNA; assay: Alkaline agarose gel shift assay; assay type: biochemical; details: 37°C, 2 h
[13] = tested on: Caco-2; assay: Cytotoxicity assay; assay type: cell-based; details: Homo sapiens, Caco-2, 72 h
[14] = tested on: RKO; assay: Cytotoxicity assay; assay type: cell-based, human; details: Homo sapiens, RKO, 72 h
[15] = tested on: LoVo; assay: Cytotoxicity assay; assay type: cell-based, human; details: Homo sapiens, LoVo, 72 h
[16] = tested on: SW620; assay: Cytotoxicity assay; assay type: cell-based, human; details: Homo sapiens, SW-620, 72 h
[17] = tested on: H3347; assay: Cytotoxicity assay; assay type: cell-based, human; details: Homo sapiens, H3347, 72 h
[18] = tested on: HCT116; assay: Cytotoxicity assay; assay type: cell-based, human; details: Homo sapiens, HCT-116, 72 h
[19] = Toxicology examination: complete blood counts; assay type: in vivo; details: ICR mice, 5-FU 50 mg/kg i.p., SL-1 30, oxaliplatin 7.5, cisplatin 7.5 mg/kg i.v.
[20] = tested on: CRC cell lines; assay: Cytotoxicity, panel of CRC cell lines; assay type: cell-based; details: Homo sapiens, read-out: IC50 values in CRC cell lines
[21] = tested on: pGL4-WT and pGL4-MT luciferase reporters in RKO cells; assay: Luciferase reporter assay; assay type: cell-based, human; details: SL-1 for 2 h

Q: With `Cc1cc(NNC(=O)Nc2ccc(N(CCCl)CCCl)cc2)c2cc3c(cc2n1)OCO3` [SL-1, N-{4-[Bis(2-chloroethyl)amino]phenyl}-2-(6-methyl[1,3]-dioxolo[4,5-g]quinolin-8-yl)-hydrazinecarboxamide] as the compound, how does the IC50 [1] read?
A: 4.55 ± 1.01 µM

Q: What about the liver histopathology ([2]; 2-day test) of the same compound?
A: liver damage was insignificant

Q: And the kidney histopathology ([2]; 2 days after single dose)?
A: insignificant morphological injury in the kidney

Q: What about the “histopathological examination, overall” value ([2]; SL-1 30 mg/kg i.v.) of the same compound?
A: no obvious nephrotoxicity or hepatotoxicity

Q: And the ALP ([3]; 2 days)?
A: 331.75 ± 27.94 U/l

Q: And the ALT ([3]; 2 days)?
A: 24.50 ± 2.17 U/l

Q: And the AST ([3]; 2 days)?
A: 49.00 ± 3.24 U/l

Q: What about the BUN ([3]; 2 days) of the same compound?
A: 23.05 ± 2.22 mg/dL

Q: What about the CRE ([3]; 2 days) of the same compound?
A: 0.20 ± 0.00 mg/dL

Q: And the GLU ([3]; 2 days)?
A: 466.50 ± 146.80 mg/dL

Q: And the ALP ([3]; 14 days)?
A: 231.00 ± 85.33 U/l

Q: And the BUN ([3]; 14 days)?
A: 20.05 ± 2.37 mg/dL

Q: And the CRE ([3]; 14 days)?
A: 0.17 ± 0.06 mg/dL

Q: And the GLU ([3]; 14 days)?
A: 219.75 ± 35.85 mg/dL

Q: What about the GOT/AST ([3]; 14 days) of the same compound?
A: 47.50 ± 1.29 U/l

Q: What about the GPT/ALT ([3]; 14 days) of the same compound?
A: 22.00 ± 8.04 U/l

Q: What about the IC50 [4] of the same compound?
A: 0.36 ± 0.07 µM

Q: What about the IC50 [5] of the same compound?
A: 71.5 ± 8.36 µM

Q: And the tumor suppression ([6]; RKO xenograft (Figure 6A), SL-1 30 mg/kg Q2D×7 i.v., oxaliplatin 7.5 mg/kg, 5-FU 50 mg/kg)?
A: 61.8%

Q: And the tumor growth suppression ([6]; RKO xenograft, nude mice, day 29, SL-1 30 mg/kg i.v. every other day 7 times)?
A: approximately 65%

Q: What about the “growth of breast carcinoma MX-1 xenografts” value [7] of the same compound?
A: complete tumor remission

Q: What about the tail moment [8] of the same compound?
A: 5.4 ± 0.8 μm

Q: And the IC50 [9]?
A: 0.53 ± 0.11 µM

Q: And the IC50 [10]?
A: 0.46 ± 0.1 µM

Q: And the “mode of cell death” value [11]?
A: primarily triggered apoptosis

Q: And the “concentration that induced moderate levels of ICLs” value [12]?
A: 0.05 µM

Q: What about the IC50 [13] of the same compound?
A: 5.49 ± 3.07 µM

Q: What about the IC50 [14] of the same compound?
A: 0.2 ± 0.08 µM

Q: What about the IC50 [15] of the same compound?
A: 0.61 ± 0.03 µM

Q: And the IC50 [16]?
A: 0.14 ± 0.06 µM

Q: And the IC50 [17]?
A: 0.23 ± 0.03 µM

Q: And the IC50 [18]?
A: 0.34 ± 0.06 µM

Q: What about the BASO ([19]; 2 days) of the same compound?
A: 0.00 ± 0.00 10^9/l

Q: And the EO ([19]; 2 days)?
A: 0.09 ± 0.03 10^9/l

Q: What about the HCT ([19]; 2 days) of the same compound?
A: 38.32 ± 3.18%

Q: And the HGB ([19]; 2 days)?
A: 12.34 ± 1.35 g/dL

Q: And the LYMPH ([19]; 2 days)?
A: 3.55 ± 0.98 10^9/l

Q: What about the MCH ([19]; 2 days) of the same compound?
A: 15.88 ± 0.48 pg

Q: And the MCHC ([19]; 2 days)?
A: 25.86 ± 1.72 g/dL

Q: What about the MCV ([19]; 2 days) of the same compound?
A: 58.18 ± 3.66 fL

Q: And the MONO ([19]; 2 days)?
A: 0.05 ± 0.03 10^9/l

Q: And the NEUT ([19]; 2 days)?
A: 0.54 ± 0.20 10^9/l

Q: And the PLT ([19]; 2 days)?
A: 1742.40 ± 273.56 10^9/l

Q: And the RBC ([19]; 2 days)?
A: 7.80 ± 1.03 10^12/l

Q: And the WBC ([19]; 2 days)?
A: 4.81 ± 1.00 10^9/l

Q: What about the BASO ([19]; 14 days) of the same compound?
A: 0.01 ± 0.01 10^9/l

Q: And the EO ([19]; 14 days)?
A: 0.13 ± 0.05 10^9/l

Q: And the HCT ([19]; 14 days)?
A: 46.28 ± 2.32%

Q: And the HGB ([19]; 14 days)?
A: 13.36 ± 0.74 g/dL

Q: What about the LYMPH ([19]; 14 days) of the same compound?
A: 4.17 ± 1.28 10^9/l

Q: And the MCH ([19]; 14 days)?
A: 15.58 ± 0.47 pg

Q: And the MCHC ([19]; 14 days)?
A: 28.84 ± 0.57 g/dL

Q: What about the MCV ([19]; 14 days) of the same compound?
A: 53.96 ± 1.92 fL

Q: What about the MONO ([19]; 14 days) of the same compound?
A: 0.12 ± 0.15 10^9/l

Q: What about the NEUT ([19]; 14 days) of the same compound?
A: 1.08 ± 0.36 10^9/l

Q: And the PLT ([19]; 14 days)?
A: 838.80 ± 57.98 10^9/l

Q: What about the RBC ([19]; 14 days) of the same compound?
A: 8.60 ± 0.68 10^12/l

Q: And the WBC ([19]; 14 days)?
A: 5.50 ± 1.64 10^9/l

Q: And the IC50 [20]?
A: 0.14 to 5.49 µM

Q: What about the “inhibition of luciferase reporter activity, pGL4-WT vs pGL4-MT” value [21] of the same compound?
A: inhibited the reporter activity of pGL4-WT more effectively than that of pGL4-MT
